From ChEMBL document CHEMBL1135728, “Bis(1H-2-indolyl)methanones as a novel class of inhibitors of the platelet-derived growth factor receptor kinase” (J Med Chem, 2002)

Tests used:
[1] = biological target: Platelet-derived growth factor receptor (Homo sapiens, UniProt P09619+P16234); assay: Antitumor activity measured by the inhibition of platelet-derived growth factor receptor autophosphorylation in intact Swiss 3T3 cells; assay type: cell-based
Method in brief: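 Quiescent Swiss 3T3 fibroblasts moved to serum-free DMEM and exposed to compound in DMSO (final 1%) for 2 h. They were then stimulated with 100 ng/mL human recombinant PDGF-BB for 10 min at room temperature and lysed. Autophosphorylation was read by immunoblotting. Four to eight concentrations were tested across 2 orders of magnitude, and IC50 came from curve fitting over three independent experiments.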

[2] = biological target: Platelet-derived growth factor receptor alpha (Homo sapiens, UniProt P16234); assay: Inhibition of Platelet-derived growth factor receptor alpha autophosphorylation in PAE cells; assay type: cell-based, Sus scrofa
Platelet-derived growth factor receptor alpha, sequence (P16234 whole entry): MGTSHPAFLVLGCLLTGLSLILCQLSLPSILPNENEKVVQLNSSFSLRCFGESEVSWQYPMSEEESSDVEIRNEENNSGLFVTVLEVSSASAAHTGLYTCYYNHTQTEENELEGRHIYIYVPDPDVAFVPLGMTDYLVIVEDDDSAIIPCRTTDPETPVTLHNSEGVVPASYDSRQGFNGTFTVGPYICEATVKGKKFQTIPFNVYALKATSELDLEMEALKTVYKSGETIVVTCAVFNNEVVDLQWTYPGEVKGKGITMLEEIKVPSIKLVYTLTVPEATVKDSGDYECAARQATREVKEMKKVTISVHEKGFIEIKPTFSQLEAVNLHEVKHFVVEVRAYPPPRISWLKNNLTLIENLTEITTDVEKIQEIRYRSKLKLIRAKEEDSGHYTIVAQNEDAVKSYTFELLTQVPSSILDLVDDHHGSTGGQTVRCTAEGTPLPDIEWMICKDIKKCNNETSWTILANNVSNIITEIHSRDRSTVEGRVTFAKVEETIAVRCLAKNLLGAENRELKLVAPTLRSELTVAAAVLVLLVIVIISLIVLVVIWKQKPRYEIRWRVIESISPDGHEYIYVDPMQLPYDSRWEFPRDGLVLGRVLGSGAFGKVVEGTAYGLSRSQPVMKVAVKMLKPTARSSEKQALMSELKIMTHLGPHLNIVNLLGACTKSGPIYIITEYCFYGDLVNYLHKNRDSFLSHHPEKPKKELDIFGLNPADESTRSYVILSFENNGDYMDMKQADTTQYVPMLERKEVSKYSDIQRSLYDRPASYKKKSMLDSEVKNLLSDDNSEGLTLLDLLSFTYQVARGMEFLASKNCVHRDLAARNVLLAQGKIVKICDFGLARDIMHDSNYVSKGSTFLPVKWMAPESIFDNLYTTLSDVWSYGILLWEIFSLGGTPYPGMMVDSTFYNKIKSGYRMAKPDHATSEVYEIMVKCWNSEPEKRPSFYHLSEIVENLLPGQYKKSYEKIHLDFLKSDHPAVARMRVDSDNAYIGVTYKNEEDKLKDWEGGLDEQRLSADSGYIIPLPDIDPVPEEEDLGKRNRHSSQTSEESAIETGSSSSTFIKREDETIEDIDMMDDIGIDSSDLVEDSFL
Method in brief: (§1)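 Porcine aortic endothelial cells expressing human PDGF α- or β-receptor were used. Receptor autophosphorylation in the intact cells was read by immunoblotting.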

[3] = biological target: T1, Protein kinase C epsilon type (Homo sapiens, UniProt Q02156); assay: Inhibition of His-tagged Protein kinase C epsilon over-expressed in COS7 cells; assay type: cell-based, COS-7
T1 sequence (Q02156 whole entry): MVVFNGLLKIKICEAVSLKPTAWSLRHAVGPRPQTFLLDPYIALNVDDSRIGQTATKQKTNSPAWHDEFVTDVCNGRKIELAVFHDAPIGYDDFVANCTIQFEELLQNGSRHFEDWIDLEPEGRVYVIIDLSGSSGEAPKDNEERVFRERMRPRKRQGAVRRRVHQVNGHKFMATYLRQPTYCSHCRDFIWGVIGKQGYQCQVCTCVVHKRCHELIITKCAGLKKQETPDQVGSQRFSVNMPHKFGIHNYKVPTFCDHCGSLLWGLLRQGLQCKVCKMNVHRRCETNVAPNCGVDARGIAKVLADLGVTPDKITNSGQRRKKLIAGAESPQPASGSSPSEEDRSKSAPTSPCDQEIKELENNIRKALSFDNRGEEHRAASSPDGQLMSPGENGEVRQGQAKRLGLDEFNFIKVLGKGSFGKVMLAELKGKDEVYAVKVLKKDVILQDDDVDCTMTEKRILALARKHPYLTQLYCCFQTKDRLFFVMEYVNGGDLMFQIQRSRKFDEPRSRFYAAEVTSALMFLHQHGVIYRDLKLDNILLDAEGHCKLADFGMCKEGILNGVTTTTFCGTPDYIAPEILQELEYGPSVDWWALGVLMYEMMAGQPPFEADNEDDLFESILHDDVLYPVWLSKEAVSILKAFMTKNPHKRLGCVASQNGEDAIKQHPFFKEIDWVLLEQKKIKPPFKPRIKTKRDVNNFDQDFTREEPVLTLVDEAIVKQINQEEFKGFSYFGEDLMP
Method in brief: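 RGS-His6-tagged PKC was transiently expressed in COS-7 cells, purified on Ni-NTA agarose and eluted with 500 mM imidazole. Reactions ran 10 min at 30 °C; phosphocellulose binding and scintillation counting gave the read-out.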

[4] = biological target: T2, Platelet-derived growth factor receptor beta (Homo sapiens, UniProt P09619); assay: Inhibition of Platelet-derived growth factor receptor beta autophosphorylation in PAE cells; assay type: cell-based, Sus scrofa; method in brief: as §1
T2 sequence (P09619 whole entry, the tested form may be a part): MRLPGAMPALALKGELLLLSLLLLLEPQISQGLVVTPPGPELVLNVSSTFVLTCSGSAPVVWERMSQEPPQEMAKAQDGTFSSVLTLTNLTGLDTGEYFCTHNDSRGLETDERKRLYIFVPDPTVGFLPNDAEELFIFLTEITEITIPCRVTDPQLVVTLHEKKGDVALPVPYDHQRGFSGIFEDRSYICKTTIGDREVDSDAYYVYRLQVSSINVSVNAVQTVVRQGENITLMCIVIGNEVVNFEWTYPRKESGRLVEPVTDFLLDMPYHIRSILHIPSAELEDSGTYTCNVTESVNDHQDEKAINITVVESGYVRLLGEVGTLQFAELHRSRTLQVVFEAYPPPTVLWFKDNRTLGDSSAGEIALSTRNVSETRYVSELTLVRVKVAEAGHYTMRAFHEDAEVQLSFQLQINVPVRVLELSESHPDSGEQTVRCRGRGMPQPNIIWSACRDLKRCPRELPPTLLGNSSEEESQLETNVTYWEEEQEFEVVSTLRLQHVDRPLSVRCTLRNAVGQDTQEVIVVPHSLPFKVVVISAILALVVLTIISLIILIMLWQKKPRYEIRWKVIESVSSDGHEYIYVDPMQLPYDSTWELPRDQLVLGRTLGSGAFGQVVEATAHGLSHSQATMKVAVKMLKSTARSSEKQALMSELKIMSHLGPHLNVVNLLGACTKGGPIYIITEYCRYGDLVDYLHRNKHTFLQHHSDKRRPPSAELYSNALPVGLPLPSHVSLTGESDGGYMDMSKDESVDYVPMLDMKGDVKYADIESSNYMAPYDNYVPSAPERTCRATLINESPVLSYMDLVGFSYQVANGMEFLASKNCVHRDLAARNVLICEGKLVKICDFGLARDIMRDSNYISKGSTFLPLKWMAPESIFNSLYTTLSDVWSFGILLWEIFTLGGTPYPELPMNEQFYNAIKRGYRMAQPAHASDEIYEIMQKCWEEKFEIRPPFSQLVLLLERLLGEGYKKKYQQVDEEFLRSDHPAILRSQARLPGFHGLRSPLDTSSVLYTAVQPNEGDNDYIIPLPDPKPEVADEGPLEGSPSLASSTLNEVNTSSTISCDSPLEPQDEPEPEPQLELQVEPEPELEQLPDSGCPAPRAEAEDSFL

[5] = biological target: T2, Platelet-derived growth factor receptor beta; assay: Inhibition of Platelet-derived growth factor receptor beta kinase activity in Sf9-expressed GST-fusion protein
Method in brief: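 A constitutively active GST fusion of the PDGFβ-receptor cytoplasmic domain was expressed in Sf9 cells. The isolated fusion protein was tested in an in vitro autophosphorylation assay at 10 µM ATP.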

[6] = biological target: Fibroblast growth factor receptor 1 (Homo sapiens, UniProt P11362); assay: Inhibition of Fibroblast growth factor receptor 1 autophosphorylation in PAE cells; assay type: cell-based, Sus scrofa
Fibroblast growth factor receptor 1, sequence (P11362 whole entry): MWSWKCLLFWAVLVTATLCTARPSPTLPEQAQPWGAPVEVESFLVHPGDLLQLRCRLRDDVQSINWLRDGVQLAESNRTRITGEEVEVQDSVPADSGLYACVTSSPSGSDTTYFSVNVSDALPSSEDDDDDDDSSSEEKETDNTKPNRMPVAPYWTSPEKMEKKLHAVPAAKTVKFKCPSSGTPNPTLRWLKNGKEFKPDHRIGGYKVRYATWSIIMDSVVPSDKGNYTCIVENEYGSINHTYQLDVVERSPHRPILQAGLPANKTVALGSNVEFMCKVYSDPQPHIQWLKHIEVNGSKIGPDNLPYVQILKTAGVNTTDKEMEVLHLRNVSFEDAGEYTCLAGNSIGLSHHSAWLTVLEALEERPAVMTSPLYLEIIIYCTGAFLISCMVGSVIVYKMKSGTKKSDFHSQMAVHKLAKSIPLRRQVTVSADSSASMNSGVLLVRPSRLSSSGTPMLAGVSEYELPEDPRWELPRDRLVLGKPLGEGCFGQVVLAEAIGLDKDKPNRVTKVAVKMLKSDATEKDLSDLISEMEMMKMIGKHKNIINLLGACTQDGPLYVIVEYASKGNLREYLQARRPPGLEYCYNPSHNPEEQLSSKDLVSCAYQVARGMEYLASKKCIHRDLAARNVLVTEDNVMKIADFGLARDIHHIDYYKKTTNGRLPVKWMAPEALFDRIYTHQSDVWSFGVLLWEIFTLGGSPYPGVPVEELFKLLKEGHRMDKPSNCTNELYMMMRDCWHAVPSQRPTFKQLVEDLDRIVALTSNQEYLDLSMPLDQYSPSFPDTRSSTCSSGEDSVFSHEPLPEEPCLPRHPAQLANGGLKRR

[7] = biological target: Epidermal growth factor receptor (Homo sapiens, UniProt P00533); assay: Inhibition of Epidermal growth factor receptor autophosphorylation in A431 cells; assay type: cell-based, A-431
Epidermal growth factor receptor, sequence (P00533 whole entry): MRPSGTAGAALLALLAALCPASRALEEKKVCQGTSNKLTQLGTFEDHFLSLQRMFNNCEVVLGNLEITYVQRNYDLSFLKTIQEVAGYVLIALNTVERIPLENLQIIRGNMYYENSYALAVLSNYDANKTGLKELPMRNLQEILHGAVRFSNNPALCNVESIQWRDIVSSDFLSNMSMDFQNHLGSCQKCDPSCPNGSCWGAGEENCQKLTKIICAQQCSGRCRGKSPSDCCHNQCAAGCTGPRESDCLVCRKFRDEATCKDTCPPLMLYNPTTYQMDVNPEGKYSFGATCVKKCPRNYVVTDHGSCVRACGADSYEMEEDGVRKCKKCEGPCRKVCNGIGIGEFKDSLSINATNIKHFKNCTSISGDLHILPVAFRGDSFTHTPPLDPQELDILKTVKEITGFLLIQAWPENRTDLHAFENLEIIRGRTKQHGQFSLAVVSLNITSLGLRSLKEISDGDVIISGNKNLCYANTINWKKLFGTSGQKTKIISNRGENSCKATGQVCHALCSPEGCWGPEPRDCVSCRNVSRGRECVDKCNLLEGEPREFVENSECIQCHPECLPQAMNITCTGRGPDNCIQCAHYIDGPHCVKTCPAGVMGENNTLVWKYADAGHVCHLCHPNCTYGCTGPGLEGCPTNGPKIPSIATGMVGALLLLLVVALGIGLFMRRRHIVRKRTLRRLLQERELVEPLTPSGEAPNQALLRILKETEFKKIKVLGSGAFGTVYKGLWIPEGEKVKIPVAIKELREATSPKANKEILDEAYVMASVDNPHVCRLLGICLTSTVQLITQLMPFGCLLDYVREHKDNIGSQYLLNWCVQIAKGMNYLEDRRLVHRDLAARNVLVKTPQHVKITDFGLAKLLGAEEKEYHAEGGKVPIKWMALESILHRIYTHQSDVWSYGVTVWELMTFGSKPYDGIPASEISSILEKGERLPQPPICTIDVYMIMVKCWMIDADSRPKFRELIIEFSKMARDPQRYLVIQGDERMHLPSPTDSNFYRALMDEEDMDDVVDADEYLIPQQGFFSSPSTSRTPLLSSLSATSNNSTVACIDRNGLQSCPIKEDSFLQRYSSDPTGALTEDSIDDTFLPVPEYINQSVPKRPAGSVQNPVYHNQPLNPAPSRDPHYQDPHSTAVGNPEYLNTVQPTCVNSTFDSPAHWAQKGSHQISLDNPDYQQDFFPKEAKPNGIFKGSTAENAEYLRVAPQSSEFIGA
Method in brief: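 A431 cells, starved overnight in serum-free medium, were exposed to compound for 2 h and then stimulated with 100 ng/mL EGF for 10 min. Cells were extracted in lysis buffer (Hepes pH 7.5, 1% Triton), and EGFR tyrosine autophosphorylation was read by immunoblotting.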

[8] = biological target: T3, Beta-adrenergic receptor kinase 1 (Homo sapiens, UniProt P25098); assay: Inhibition of G-protein coupled receptor kinase 2 (GRK2) in vitro phosphorylation
T3 sequence (P25098 whole entry): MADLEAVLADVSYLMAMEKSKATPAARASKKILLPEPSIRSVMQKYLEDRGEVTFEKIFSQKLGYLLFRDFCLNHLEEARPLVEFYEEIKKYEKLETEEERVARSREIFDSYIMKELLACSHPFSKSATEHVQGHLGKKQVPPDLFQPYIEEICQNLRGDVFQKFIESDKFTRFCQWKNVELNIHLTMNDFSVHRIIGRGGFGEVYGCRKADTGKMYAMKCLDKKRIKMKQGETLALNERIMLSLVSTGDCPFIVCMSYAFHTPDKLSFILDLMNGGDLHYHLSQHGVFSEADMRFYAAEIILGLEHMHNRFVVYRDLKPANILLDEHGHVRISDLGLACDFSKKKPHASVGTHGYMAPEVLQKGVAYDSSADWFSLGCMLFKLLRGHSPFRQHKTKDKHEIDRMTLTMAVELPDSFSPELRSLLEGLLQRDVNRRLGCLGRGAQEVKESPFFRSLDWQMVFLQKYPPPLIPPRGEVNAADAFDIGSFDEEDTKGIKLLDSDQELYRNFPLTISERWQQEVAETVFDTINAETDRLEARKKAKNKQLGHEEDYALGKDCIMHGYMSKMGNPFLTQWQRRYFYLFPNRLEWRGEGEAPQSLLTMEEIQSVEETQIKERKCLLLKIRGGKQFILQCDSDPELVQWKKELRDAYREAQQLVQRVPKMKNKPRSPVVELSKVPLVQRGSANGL
Method in brief: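 GRK2 was assayed in vitro using lysates of GRK2-overexpressing 293 cells as the kinase source. Rhodopsin purified from bovine rod outer segments served as substrate.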

[9] = biological target: Proto-oncogene tyrosine-protein kinase Src (Homo sapiens, UniProt P12931); assay: Inhibition of Src protein tyrosine kinase
Proto-oncogene tyrosine-protein kinase Src, sequence (P12931 2-536 limits assumed): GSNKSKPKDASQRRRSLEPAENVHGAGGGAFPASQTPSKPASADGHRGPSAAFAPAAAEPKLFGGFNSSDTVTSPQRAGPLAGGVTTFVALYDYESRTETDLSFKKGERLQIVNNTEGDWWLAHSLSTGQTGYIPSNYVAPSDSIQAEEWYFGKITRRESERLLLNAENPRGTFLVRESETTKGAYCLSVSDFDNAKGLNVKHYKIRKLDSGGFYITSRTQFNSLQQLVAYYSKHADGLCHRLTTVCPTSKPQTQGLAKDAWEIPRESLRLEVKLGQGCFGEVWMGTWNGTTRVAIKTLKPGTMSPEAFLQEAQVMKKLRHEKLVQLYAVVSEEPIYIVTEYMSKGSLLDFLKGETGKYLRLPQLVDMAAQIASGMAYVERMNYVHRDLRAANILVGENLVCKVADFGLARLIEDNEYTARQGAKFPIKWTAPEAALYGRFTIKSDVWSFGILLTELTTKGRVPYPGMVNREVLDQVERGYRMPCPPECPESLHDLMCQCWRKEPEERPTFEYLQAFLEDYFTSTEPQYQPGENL
Method in brief: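 Src-dependent tyrosine phosphorylation was measured in intact src-transformed NIH3T3 fibroblasts, with immunoblot read-out.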

[10] = biological target: T2, Platelet-derived growth factor receptor beta; assay: Inhibition of purified Platelet-derived growth factor receptor beta kinase activity
Method in brief: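 PDGFβ-receptor kinase was purified from membranes of a receptor-overexpressing cell line. Inhibition was tested in an in vitro autophosphorylation assay at 10 µM ATP.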

[11] = Inhibition of Protein kinase C isoforms epsilon and iota in vitro phosphorylation
Method in brief: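 RGS-His6-tagged PKC isoforms were expressed transiently in COS-7 cells and purified from lysate on Ni-NTA, with imidazole elution. Reactions ran 10 min at 30 °C, and phosphocellulose-bound radioactivity was counted.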

SMILES | IC50 [1] | other results
CCCC(=O)Oc1ccc2[nH]c(C(=O)c3cc4ccccc4[nH]3)cc2c1 | 1.1 µM | 
O=C(c1cc2ccccc2[nH]1)c1cc2cc(OC(=O)c3ccco3)ccc2[nH]1 | 0.6 µM | 
CCOc1ccc2[nH]c(C(=O)c3cc4ccccc4[nH]3)cc2c1 | 2.3 µM | 
COc1ccc2[nH]c(C(=O)c3cc4ccccc4s3)cc2c1 | 1 µM | 
CC(Oc1ccc2[nH]c(C(=O)c3cc4ccccc4[nH]3)cc2c1)c1ccccc1 (stereo not given) | > 30 µM | 
O=C(c1cc2ccccc2[nH]1)c1cc2cc(OCCN3CCOCC3)ccc2[nH]1 | 2.5 µM | 
O=C(Oc1ccc2[nH]c(C(=O)c3cc4ccccc4[nH]3)cc2c1)c1ccc(-c2ccccc2)cc1 | 1.7 µM | 
CN(C)CCOc1ccc2[nH]c(C(=O)c3cc4ccccc4[nH]3)cc2c1 | 0.8 µM | 
CCOc1ccc(C(=O)Oc2ccc3[nH]c(C(=O)c4cc5ccccc5[nH]4)cc3c2)cc1 | 1.3 µM | 
O=C(Oc1ccc2[nH]c(C(=O)c3cc4ccccc4[nH]3)cc2c1)c1ccc2ccccc2n1 | 0.4 µM | 
COc1cccc2cc(C(=O)c3cc4ccccc4[nH]3)[nH]c12 | > 30 µM | 
O=C(c1cc2ccccc2[nH]1)c1cc2cc(OCC3CCCCC3)ccc2[nH]1 | > 30 µM | 
O=C(Oc1ccc2[nH]c(C(=O)c3cc4ccccc4[nH]3)cc2c1)c1ccc([N+](=O)[O-])cc1 | 0.9 µM | 
O=C(c1cc2ccccc2[nH]1)c1cc2cc(OC(=O)c3ccccc3C(=O)c3ccccc3)ccc2[nH]1 | > 30 µM | 
Cc1ccc2[nH]c(C(=O)c3cc4ccccc4[nH]3)cc2c1 | 7.5 µM | 
COc1ccc(C(=O)Oc2ccc3[nH]c(C(=O)c4cc5ccccc5[nH]4)cc3c2)cc1 | 3.2 µM | 
O=C(c1cc2ccccc2[nH]1)c1cc2cc(OCc3ccccc3)ccc2[nH]1 | 10 µM | 
O=C(/C=C/c1ccccc1)Oc1ccc2[nH]c(C(=O)c3cc4ccccc4[nH]3)cc2c1 | 3.4 µM | 
O=C(c1cc2ccccc2[nH]1)c1cc2cc(OC(=O)C(c3ccccc3)c3ccccc3)ccc2[nH]1 | > 30 µM | 
O=C(Oc1ccc2[nH]c(C(=O)c3cc4ccccc4[nH]3)cc2c1)c1cccc(Oc2ccccc2)c1 | > 30 µM | 
O=C(c1cc2ccccc2[nH]1)c1cc2cc(OC(=O)C3CC3)ccc2[nH]1 | 9.1 µM | 
O=C(Cc1cccs1)Oc1ccc2[nH]c(C(=O)c3cc4ccccc4[nH]3)cc2c1 | 0.8 µM | 
O=C(Oc1ccc2[nH]c(C(=O)c3cc4ccccc4[nH]3)cc2c1)c1ccccc1 | 0.8 µM | 

SMILES | IC50 [1] | other results
COc1ccc2[nH]c(C(=O)c3cc4ccccc4[nH]3)cc2c1 | 0.3 µM | 
O=C(CCc1ccccc1)Oc1ccc2[nH]c(C(=O)c3cc4ccccc4[nH]3)cc2c1 | 1.2 µM | 
COc1ccc2[nH]c(C(=O)c3cc4cc(OC)ccc4[nH]3)cc2c1 | 10 µM | 
O=C(c1cc2ccccc2[nH]1)c1cc2cc(OCCCCCI)ccc2[nH]1 | > 20 µM | 
O=C(c1cc2ccccc2[nH]1)c1cc2cc(OC(=O)c3ccccc3Cl)ccc2[nH]1 | 4.6 µM | 
COc1cc(C(=O)Oc2ccc3[nH]c(C(=O)c4cc5ccccc5[nH]4)cc3c2)cc(OC)c1OC | 4.1 µM | 
O=C(c1cc2ccccc2[nH]1)c1cc2cc(OC(=O)c3ccccc3Oc3ccccc3)ccc2[nH]1 | > 30 µM | 
COc1cccc(CC(=O)Oc2ccc3[nH]c(C(=O)c4cc5ccccc5[nH]4)cc3c2)c1 | 1 µM | 
CN(C)CC(=O)Oc1ccc2[nH]c(C(=O)c3cc4ccccc4[nH]3)cc2c1 | 0.1 µM | IC50 [2]: 0.1 µM; IC50 [3]: 30 µM; IC50 [4]: 0.1 µM; IC50 [5]: 1.3 µM; IC50 [6]: > 10 µM; IC50 [7]: > 30 µM; IC50 [8]: > 100 µM; IC50 [9]: > 30 µM; IC50 [10]: 0.1 µM; IC50 [11]: 15.1 µM
O=C(Oc1ccc2[nH]c(C(=O)c3cc4ccccc4[nH]3)cc2c1)c1cccnc1 | 1 µM | 
O=C(c1cc2ccccc2[nH]1)c1cc2cc(OC(=O)C3CCC3)ccc2[nH]1 | 9.1 µM | 
CC(=O)OC(C(=O)Oc1ccc2[nH]c(C(=O)c3cc4ccccc4[nH]3)cc2c1)c1ccccc1 (stereo not given) | 0.9 µM | 
O=C(c1cc2ccccc2s1)c1cc2ccccc2s1 | > 30 µM | 
CC(=O)Oc1ccc2[nH]c(C(=O)c3cc4ccccc4[nH]3)cc2c1 | 0.3 µM | IC50 [2]: 0.1 µM; IC50 [3]: > 100 µM; IC50 [4]: 4.9 µM; IC50 [5]: 0.07 µM; IC50 [6]: 0.2 µM; IC50 [7]: > 30 µM; IC50 [8]: > 100 µM; IC50 [9]: > 30 µM; IC50 [10]: 0.3 µM; IC50 [11]: 17 µM
O=C(c1cc2ccccc2[nH]1)c1cc2cc(OCCN3CCCCC3)ccc2[nH]1 | 0.8 µM | 
COCC(=O)Oc1ccc2[nH]c(C(=O)c3cc4ccccc4[nH]3)cc2c1 | 0.2 µM | IC50 [2]: 0.3 µM; IC50 [3]: > 100 µM; IC50 [4]: 0.1 µM; IC50 [5]: 4.2 µM; IC50 [6]: > 10 µM; IC50 [7]: > 30 µM; IC50 [8]: > 100 µM; IC50 [9]: > 30 µM; IC50 [10]: 0.02 µM; IC50 [11]: 20.4 µM
COc1ccc2cc(C(=O)c3cc4ccccc4[nH]3)[nH]c2c1 | 0.3 µM | 
CN(C)CCCOc1ccc2[nH]c(C(=O)c3cc4ccccc4[nH]3)cc2c1 | 3.2 µM | 
CC(=O)Oc1ccccc1C(=O)Oc1ccc2[nH]c(C(=O)c3cc4ccccc4[nH]3)cc2c1 | 2.2 µM | 
CCC(=O)Oc1ccc2[nH]c(C(=O)c3cc4ccccc4[nH]3)cc2c1 | 0.9 µM | 
O=C(c1cc2ccccc2[nH]1)c1cc2cc(O)ccc2[nH]1 | 0.2 µM | IC50 [2]: 1 µM; IC50 [3]: > 30 µM; IC50 [4]: 0.2 µM; IC50 [5]: 0.6 µM; IC50 [6]: > 10 µM; IC50 [7]: > 30 µM; IC50 [9]: > 30 µM; IC50 [10]: 0.09 µM; IC50 [11]: > 100 µM
O=C(c1cc2ccccc2[nH]1)c1cc2cc(OCCCCI)ccc2[nH]1 | 5 µM | 
COc1ccc2[nH]c(C(=O)c3cc4ccccc4o3)cc2c1 | 4 µM | 
